Assay results taken from ChEMBL document CHEMBL4145449, “Synthesis and biological evaluation of novel thiazole- VX-809 hybrid derivatives as F508del correctors by QSAR-based filtering tools” (Eur J Med Chem, 2018).
Calls of active or inactive are those of the source. No cut-off for these calls is given here.

How the values were obtained:
[1] = molecular target: T1, Cystic fibrosis transmembrane conductance regulator (Homo sapiens, UniProt P13569, F508DEL); experiment: Corrector activity at CFTR F508-del mutant (unknown origin) expressed in human CFBE41o cells harboring HS-YFP preincubated for 24 hrs followed by forskolin/genistein stimulation for 30 mins by fluorescence assay; format: cell-based
[2] = test system: Cystic fibrosis transmembrane conductance regulator (Homo sapiens), P13569 [F508del]; experiment: Potentiator activity at CFTR F508-del mutant (unknown origin) expressed in human CFBE41o cells harboring HS-YFP assessed as increase in forskolin-stimulated aninon permeability up to 25 uM after 30 mins by fluorescence assay; format: cell-based
Summary of the method: (§1)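 F508del-CFTR/HS-YFP CFBE41o- cells were rescued by 24 h incubation at 27 °C, then exposed 30 min to forskolin (20 μM) plus test compound in PBS. Iodide added to final 100 mM; HS-YFP quenching rate (initial slope dF/dt) from exponential fit of final 10 s, normalized to initial background-subtracted fluorescence; compared with forskolin alone.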

[3] = test system: Cystic fibrosis transmembrane conductance regulator (Homo sapiens), P13569 [F508del]; experiment: Synergistic corrector activity at CFTR F508-del mutant (unknown origin) expressed in human CFBE41o cells harboring HS-YFP preincubated for 24 hrs followed by forskolin/genistein stimulation for 30 mins in presence of VX-809 by fluorescence assay; format: cell-based
Summary of the method: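 CFBE41o- cells co-expressing F508del-CFTR and HS-YFP treated 24 h with compound (2, 10 or 25 μM) together with VX-809 (1 μM), then stimulated 30 min at 37 °C with forskolin (20 μM) and genistein (50 μM). Iodide influx (final 100 mM) measured as HS-YFP quenching rate.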

[4] = test system: Cystic fibrosis transmembrane conductance regulator (Homo sapiens), P13569 [F508del]; experiment: Potentiator activity at CFTR F508-del mutant (unknown origin) expressed in human CFBE41o cells harboring HS-YFP assessed as increase in forskolin-stimulated aninon permeability at 25 uM after 30 mins by fluorescence assay; format: cell-based; summary of the method: as §1
[5] = molecular target: T1, Cystic fibrosis transmembrane conductance regulator; experiment: Potentiator activity at CFTR F508-del mutant (unknown origin); summary of the method: as §1
[6] = molecular target: T1, Cystic fibrosis transmembrane conductance regulator; experiment: Corrector activity at CFTR F508-del mutant (unknown origin)
Summary of the method: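 CFBE41o- bronchial cells stably co-expressing F508del-CFTR and HS-YFP, 50,000 cells/well, 24 h at 37 °C, then 24 h with compound at different concentrations; 30 min stimulation at 37 °C with forskolin (20 μM) plus genistein (50 μM) in PBS. Iodide injection (final 100 mM), initial quenching slope from exponential fit; EC50 from Hill equation fits.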

Sequence of Cystic fibrosis transmembrane conductance regulator (Homo sapiens), P13569 [F508del] (P13569 as listed by the source): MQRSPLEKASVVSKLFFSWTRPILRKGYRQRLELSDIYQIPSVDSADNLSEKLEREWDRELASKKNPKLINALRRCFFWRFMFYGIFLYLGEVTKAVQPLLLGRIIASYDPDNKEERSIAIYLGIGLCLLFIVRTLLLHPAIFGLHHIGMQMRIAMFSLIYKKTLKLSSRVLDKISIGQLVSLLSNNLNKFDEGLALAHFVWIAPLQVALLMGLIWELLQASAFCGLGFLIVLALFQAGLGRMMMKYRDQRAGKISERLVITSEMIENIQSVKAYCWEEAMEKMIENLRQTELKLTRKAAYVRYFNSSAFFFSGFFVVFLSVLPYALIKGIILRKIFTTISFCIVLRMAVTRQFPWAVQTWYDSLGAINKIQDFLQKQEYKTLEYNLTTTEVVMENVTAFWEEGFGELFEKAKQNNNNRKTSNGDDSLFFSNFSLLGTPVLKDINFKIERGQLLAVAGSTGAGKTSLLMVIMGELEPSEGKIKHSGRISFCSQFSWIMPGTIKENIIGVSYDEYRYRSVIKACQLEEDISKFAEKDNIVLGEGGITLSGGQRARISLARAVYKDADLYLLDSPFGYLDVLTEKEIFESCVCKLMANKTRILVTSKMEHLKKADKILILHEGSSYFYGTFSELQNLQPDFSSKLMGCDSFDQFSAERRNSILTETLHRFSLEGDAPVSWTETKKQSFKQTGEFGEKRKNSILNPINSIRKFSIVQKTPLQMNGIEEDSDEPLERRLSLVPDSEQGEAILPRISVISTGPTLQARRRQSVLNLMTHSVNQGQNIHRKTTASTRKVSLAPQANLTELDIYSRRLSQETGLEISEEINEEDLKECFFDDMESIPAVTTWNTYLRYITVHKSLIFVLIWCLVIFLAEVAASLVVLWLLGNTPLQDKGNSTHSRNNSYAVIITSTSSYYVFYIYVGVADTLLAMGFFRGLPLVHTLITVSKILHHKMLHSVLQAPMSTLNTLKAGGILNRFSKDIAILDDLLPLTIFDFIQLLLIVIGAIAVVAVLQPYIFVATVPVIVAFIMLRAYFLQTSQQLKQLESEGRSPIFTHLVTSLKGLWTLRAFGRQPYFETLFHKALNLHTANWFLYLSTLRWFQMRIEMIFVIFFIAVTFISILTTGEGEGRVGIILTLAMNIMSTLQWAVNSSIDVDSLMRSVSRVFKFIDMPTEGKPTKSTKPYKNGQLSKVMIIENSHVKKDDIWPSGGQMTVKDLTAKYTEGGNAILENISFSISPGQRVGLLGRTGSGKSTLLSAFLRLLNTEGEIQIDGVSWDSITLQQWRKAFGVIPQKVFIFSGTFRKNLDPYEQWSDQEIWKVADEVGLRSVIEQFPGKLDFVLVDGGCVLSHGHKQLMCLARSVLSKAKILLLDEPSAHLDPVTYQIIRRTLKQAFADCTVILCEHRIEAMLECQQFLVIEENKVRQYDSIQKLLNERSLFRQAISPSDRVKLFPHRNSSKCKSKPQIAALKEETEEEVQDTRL
T1 sequence (P13569 as listed by the source): as above

| SMILES | EC50 ([1]; read-out: EC50) [µM] | Activity [2] | Activity [3] | EC50 ([1]; read-out: pEC50 (converted)) [µM] | also measured |
| --- | --- | --- | --- | --- | --- |
| Cc1sc(NC(=O)C2(c3ccc4c(c3)OCO4)CC2)nc1-c1ccc(Cl)cc1 | 2.9 | inactive | inactive | – | – |
| Cc1cc(C)c2cc(C#N)c(N3CCN(C(=O)c4ccccn4)CC3)nc2c1 | – | – | – | 100 | – |
| CN(C)CCN1CCN(c2nc(-c3ccccn3)nc3c2CN(Cc2ccc(F)cc2)CC3)CC1 | – | – | – | 100 | – |
| CCOC(=O)c1sc(NC(=O)C2(c3ccc4c(c3)OCO4)CC2)nc1-c1cccc(Cl)c1 | 0.55 | inactive | inactive | – | – |
| CN(C)CCN1CCN(c2nc(-c3ccccn3)nc3c2CN(C(=O)c2ccccc2)CC3)CC1 | – | – | – | 100 | – |
| CCOC(=O)c1sc(NC(=O)C2(c3ccc4c(c3)OCO4)CC2)nc1-c1ccc(Cl)cc1 | 0.9 | inactive | inactive | – | – |
| NC(=O)CN1CCN(c2nc(-c3cccnc3)nc3c2CN(Cc2ccccc2)CC3)CC1 | – | – | – | 100 | – |
| CCOC(=O)c1sc(NC(=O)C2(c3ccc4c(c3)OCO4)CC2)nc1-c1ccc(Br)cc1 | 0.3 | inactive | inactive | – | – |
| COc1ccc(CN2CCc3nc(-c4ccccn4)nc(N4CCN(CCN(C)C)CC4)c3C2)cc1 | – | – | – | 100 | – |
| O=C(Nc1cccc2cccnc12)C1(c2ccc3c(c2)OCO3)CC1 | 2.2 | – | inactive | – | Activity [4]: 50% |
| CN(C)CCN1CCN(c2nc(-c3ccccn3)nc3c2CN(S(=O)(=O)c2ccccc2)CC3)CC1 | – | – | – | 100 | – |
| O=C(Nc1ncc(Cc2ccccc2Cl)s1)C(c1ccccc1)c1ccccc1 | – | – | – | – | EC50 [5]: 7.9 µM; EC50 [6]: 16 µM |
| Cc1cc(C)c2cc(C#N)c(NCCCNC(=O)c3ccccn3)nc2c1 | – | – | – | 100 | – |
| O=C(O)c1ccc(-c2csc(NC(=O)C3(c4ccc5c(c4)OCO5)CC3)n2)cc1 | > 5 | inactive | inactive | > 5.01 | – |
| O=C(Nc1nc(-c2ccc(O)cc2)cs1)C1(c2ccc3c(c2)OC(F)(F)O3)CC1 | 1.7 | inactive | inactive | – | – |
| O=C(Nc1nc(-c2ccc(Cl)cc2)cs1)C1(c2ccc3c(c2)OCO3)CC1 | 2.9 | inactive | inactive | – | – |
| Cc1cc(C)c2cc(C#N)c(N3CCN(C(=O)c4ccncc4)CC3)nc2c1 | – | – | – | 100 | – |
| COc1ccc(Cl)cc1Nc1nc(-c2sc(NC(=O)C(C)(C)C)nc2C)cs1 | – | – | – | 0.708 | – |
| O=C(Nc1nc(-c2cccc(O)c2)cs1)C1(c2ccc3c(c2)OC(F)(F)O3)CC1 | 1.3 | inactive | inactive | – | – |
| O=C(Nc1nc(-c2ccc(I)cc2)cs1)C1(c2ccc3c(c2)OCO3)CC1 | 1.2 | inactive | inactive | – | – |

| SMILES | EC50 ([1]; read-out: EC50) [µM] | Activity [2] | Activity [3] | EC50 ([1]; read-out: pEC50 (converted)) [µM] | also measured |
| --- | --- | --- | --- | --- | --- |
| O=C(Nc1nc(-c2cccc(Cl)c2)cs1)C1(c2ccc3c(c2)OCO3)CC1 | 8.2 | inactive | inactive | – | – |
| CCOC(=O)n1nc(-c2sc(NC(=O)C(C)(C)C)nc2C)cc1Cc1ccccc1 | – | – | – | 8.51 | – |
| CSc1cccc(NC(=O)C2(c3ccc4c(c3)OCO4)CC2)c1 | 8 | inactive | inactive | – | – |
| NC(=O)C1CCN(c2nc(-c3cccnc3)nc3c2CN(Cc2ccccc2)CC3)CC1 | – | – | – | > 100 | – |
| O=C(Nc1nc(-c2cccc(O)c2)cs1)C1(c2ccc3c(c2)OCO3)CC1 | 2.3 | – | inactive | – | Activity [4]: 50% |
| COc1ccc(Cl)cc1Cc1cc(-c2sc(NC(=O)C(C)(C)C)nc2C)nn1C(=O)N1CCOCC1 | – | – | – | 1 | – |
| O=C(Nc1nc(-c2cccc(F)c2)cs1)C1(c2ccc3c(c2)OCO3)CC1 | 2.1 | inactive | inactive | – | – |
| COc1cccc(C(=O)N2CCN(c3nc4cc(C)cc(C)c4cc3C#N)CC2)c1 | – | – | – | 100 | – |
| Cc1cc(C)c2cc(C#N)c(NCCNC(=O)c3ccccn3)nc2c1 | – | – | – | > 100 | – |
| Cc1sc(NC(=O)C2(c3ccc4c(c3)OCO4)CC2)nc1-c1ccccc1 | 1.6 | inactive | inactive | – | – |
| O=C(Nc1nc(-c2cccc(Cl)c2)cs1)C1(c2ccc3c(c2)OC(F)(F)O3)CC1 | – | inactive | inactive | – | – |
| Cc1sc(NC(=O)C2(c3ccc4c(c3)OCO4)CC2)nc1-c1ccc(Br)cc1 | 1.9 | inactive | inactive | – | – |
| CC(=O)NCCCNc1nc(-c2ccccn2)nc2c1CN(Cc1ccc(F)cc1)CC2 | – | – | – | 0.2 | – |
| O=C(Nc1nc(-c2ccc(Br)cc2)cs1)C1(c2ccc3c(c2)OCO3)CC1 | 4.9 | inactive | inactive | – | – |
| Cc1sc(NC(=O)C2(c3ccc4c(c3)OCO4)CC2)nc1-c1ccc(O)cc1 | 3.9 | inactive | inactive | – | – |
| C=CCc1cc(-c2sc(NC(=O)C(C)(C)C)nc2C)nn1C(=O)Nc1ccccc1 | – | – | – | 3.02 | – |
| CC(=O)c1sc(NC(=O)C2(c3ccc4c(c3)OCO4)CC2)nc1C | – | inactive | inactive | – | – |
| CC(=O)Nc1ccc(-c2csc(NC(=O)C3(c4ccc5c(c4)OCO5)CC3)n2)cc1 | > 5 | inactive | inactive | > 5.01 | – |
| COc1cccc(C(=O)NCCNc2nc3cc(C)cc(C)c3cc2C#N)c1 | – | – | – | – | EC50 [5]: 5.9 µM; EC50 [6]: 1.5 µM |

Second part, led by results:

| EC50 ([1]; read-out: EC50) [µM] | Activity [2] | Activity [3] | EC50 ([1]; read-out: pEC50 (converted)) [µM] | SMILES | also measured |
| --- | --- | --- | --- | --- | --- |
| – | – | – | 1 | COc1ccc(NC(=O)n2nc(-c3sc(NC(=O)C(C)(C)C)nc3C)cc2Cc2cc(Cl)ccc2OC)cc1 | – |
| – | – | – | > 100 | COc1ccccc1C(=O)NCCCNc1nc2cc(C)cc(C)c2cc1C#N | – |
| 1.2 | – | inactive | – | Cc1sc(NC(=O)C2(c3ccc4c(c3)OCO4)CC2)nc1-c1cccc(O)c1 | Activity [4]: 50% |
| 0.087 | inactive | inactive | – | O=C(c1ccccc1)c1sc(NC(=O)C2(c3ccc4c(c3)OCO4)CC2)nc1-c1ccccc1 | – |
| – | – | – | 0.2 | Fc1ccc(CN2CCc3nc(-c4ccccn4)nc(NCCCN4CCCC4)c3C2)cc1 | – |
| 3.8 | inactive | inactive | – | Cc1sc(NC(=O)C2(c3ccc4c(c3)OC(F)(F)O4)CC2)nc1-c1ccc(Br)cc1 | – |
| 0.9 | inactive | inactive | – | Cc1sc(NC(=O)C2(c3ccc4c(c3)OCO4)CC2)nc1-c1ccc(F)cc1 | – |
| – | – | – | 100 | Cc1cc(C)c2cc(C#N)c(N3CCN(C(=O)c4cccnc4)CC3)nc2c1 | – |
| – | – | – | 100 | COc1ccccc1C(=O)N1CCN(c2nc3cc(C)cc(C)c3cc2C#N)CC1 | – |
| 2.3 | inactive | inactive | – | Cc1sc(NC(=O)C2(c3ccc4c(c3)OCO4)CC2)nc1-c1cccc(Cl)c1 | – |
| – | – | – | 100 | CN(C)CCN1CCN(c2nc(-c3ccncc3)nc3c2CN(Cc2ccccc2)CC3)CC1 | – |
| – | – | – | 0.933 | C=CCc1cc(-c2sc(NC(=O)C(C)(C)C)nc2C)nn1C(=O)Nc1ccc(OC)cc1 | – |
| – | – | – | > 100 | CN(C)CCN1CCN(c2nc(-c3cccnc3)nc3c2CN(Cc2ccccc2)CC3)CC1 | – |
| 2.9 | inactive | inactive | – | Cc1sc(NC(=O)C2(c3ccc4c(c3)OCO4)CC2)nc1-c1ccc(C(=O)O)cc1 | – |
| – | – | – | > 100 | CN1CCN(CCCNc2nc(-c3cccnc3)nc3c2CN(Cc2ccccc2)CC3)CC1 | – |
| – | – | – | 100 | COc1ccc(C(=O)N2CCN(c3nc4cc(C)cc(C)c4cc3C#N)CC2)cc1 | – |
| – | – | – | 100 | CCN(C(C)=O)C1CCN(c2nc(-c3ccccn3)nc3c2CN(Cc2ccc(Cl)cc2)CC3)C1 (centres undefined) | – |
| – | – | – | 13.2 | Cc1cc(C)c2cc(C#N)c(NCCCNC(=O)c3ccncc3)nc2c1 | – |
| 5.4 | inactive | inactive | – | Cc1sc(NC(=O)C2(c3ccc4c(c3)OC(F)(F)O4)CC2)nc1-c1cccc(Cl)c1 | – |
| – | – | – | 3.39 | COc1ccc(NC(=O)c2cc(-c3sc(NC(=O)C(C)(C)C)nc3C)n(-c3ccc(Br)cc3)n2)cc1 | – |
| – | – | – | 100 | CN1CCN(CCCNc2nc(-c3ccncc3)nc3c2CN(Cc2ccccc2)CC3)CC1 | – |
| 1.8 | inactive | inactive | – | O=C(Nc1nc(-c2ccc(O)cc2)cs1)C1(c2ccc3c(c2)OCO3)CC1 | – |
| – | – | – | 0.759 | Cc1nc(NC(=O)C(C)(C)C)sc1-c1cc(Cc2ccccc2)n(C(=O)NCc2ccccc2)n1 | – |
| – | – | – | 3.02 | COc1ccc(Cl)cc1Cc1cc(-c2sc(NC(=O)C(C)(C)C)nc2C)nn1C(=O)NCCO | – |
| – | – | – | > 100 | Cc1cc(C)c2cc(C#N)c(NCCNC(=O)c3ccccc3)nc2c1 | – |
